The chains are these.
B1: NELF-E aptamer (parent)
chain: CCCAACGACUGCCGAGCGAGAUUACGCUUGAGCGCCCCACUGAGGAUGCCCACGGGCGAUUGGGGCACGG

Variants of B1 are the subject of this data set. Briefly: HiTS-RAP. Conditions: with NELF-E (Drosophila). An outline of the steps:
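Aptamer DNA templates bearing a T7 promoter and a ter site were sequenced on an Illumina GAIIx flowcell. T7 RNA polymerase then transcribed them in situ, and GST-Tus halted transcription over 30 minutes at 37°C. After a 30-minute room-temperature equilibration with NELF-E-mOrange at 0.064 to 1000 nM in HEPES binding buffer, clusters were imaged, using only the first binding curve. Intensities normalised to sequencing intensity were averaged per sequence and fitted with weighted Hill fits to give Kd, retaining only fits whose variance stayed under 1,000,000.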
As for CCCAAGGACUGCCGAGCGAGAGUACGCUUGAGCGCCCCACUGAGGAUGCCCACGGGCGAUUGGGGCACGG [C6G U22G], the Kd came out at 5.09 nM. With CCCAAGGACUGCCGAGCGAGACUACGCUUGAGCGCCCCACUGAGGAUGCCCACGGGCGAUUGGGGCACGG [C6G U22C] the figure was 5.08 nM.

Take CCCAAUGACUGCCGAGCGGGAUUACGCUUGAGCGCCCCACUGAGGAUGCCCACGGGCGAUUGGGGCACGG [C6U A19G]: the equilibrium dissociation constant (Kd) was found to be 6.06 nM. With CCCAACAUCUGCCGAGCGAGAUUACGCUUGAGCGCCCCACUGAGGAUGCCCACGGGCGAUUGGGGCACGG [G7A A8U] the figure was 8.46 nM; with CCCAACACCUGCCGAGCGAGAUUACGCUUGAGCGCCCCACUGAGGAUGCCCACGGGCGAUUGGGGCACGG [G7A A8C], 5.87 nM. With CCCAACAGCUGCCGAGCGAGAUUACGCUUGAGCGCCCCACUGAGGAUGCCCACGGGCGAUUGGGGCACGG [G7A A8G] the figure was 6.39 nM; with CCCAAUGACUGCCGAGCGAGAUUACGCUUGAGCGCCCCACUGAGGAUGCCCACGGGCGAUUGGGGCACGG [C6U], 5.29 nM. With CCCAAUGACUGCCGAGCGAGAUUACGCUUGGGCGCCCCACUGAGGAUGCCCACGGGCGAUUGGGGCACGG [C6U A31G] the figure was 8.72 nM; with CCCAAUGACUGCCAAGCGAGAUUACGCUUGAGCGCCCCACUGAGGAUGCCCACGGGCGAUUGGGGCACGG [C6U G14A], 7.01 nM. With CCCAAUGACUGCCUAGCGAGAUUACGCUUGAGCGCCCCACUGAGGAUGCCCACGGGCGAUUGGGGCACGG [C6U G14U], the dissociation constant Kd worked out at 7.02 nM. With CCCAAGGACUGCCGAGCGAGAUUACGCUUGAGCGCCCCACCGAGGAUGCCCACGGGCGAUUGGGGCACGG [C6G U41C] the figure was 64.8 nM. With CCCAAGGACUGCCGAGCGAGAUUACGCUUGAGCGCCCCACGGAGGAUGCCCACGGGCGAUUGGGGCACGG [C6G U41G] the figure was 5.12 nM; with CCCAAGGACUGCCGAGCGAGAUUACGCUUGAGCGCCCCACAGAGGAUGCCCACGGGCGAUUGGGGCACGG [C6G U41A], 103 nM. With CCCAAGGACUGCCGAGCGAGAUUACGCUUGAGCGCCCCACUGAGGAUGCCCACGGGCGAUGGGGGCACGG [C6G U61G] the figure was 7 nM. CCCAAGGACUGCCGAGCGAGAUUACGCUUGAGCGCCCCACUGAGGAUGCCCACGGGCGAUAGGGGCACGG [C6G U61A]: the dissociation constant (Kd) is 38.7 nM. With CCCAAGGACUGCCGAGCGAGAUUACGCUUGAGCGCCCCACUGAGGAUGCCCACGGGCGAUCGGGGCACGG [C6G U61C] the figure was 74.8 nM. In the case of CCCAAUGACUGCCGAGCGAGAUGACGCUUGAGCGCCCCACUGAGGAUGCCCACGGGCGAUUGGGGCACGG [C6U U23G], the Kd was determined as 6.14 nM. With CCCAAUGAGUGCCGAGCGAGAUUACGCUUGAGCGCCCCACUGAGGAUGCCCACGGGCGAUUGGGGCACGG [C6U C9G] the figure was 6.57 nM; with CCCAAUGAUUGCCGAGCGAGAUUACGCUUGAGCGCCCCACUGAGGAUGCCCACGGGCGAUUGGGGCACGG [C6U C9U], 5.38 nM; with CCCAAUGACUUCCGAGCGAGAUUACGCUUGAGCGCCCCACUGAGGAUGCCCACGGGCGAUUGGGGCACGG [C6U G11U], 6.12 nM. With CCCAAUGACUACCGAGCGAGAUUACGCUUGAGCGCCCCACUGAGGAUGCCCACGGGCGAUUGGGGCACGG [C6U G11A] the figure was 5.43 nM; with CCCAAGGACUGCCGAGCGAGAUUACGCUUGAGCGCCCCACUGAGGAUGCCCACGGGCGACUGGGGCACGG [C6G U60C], 10.3 nM. As for CCCAAGGACUGCCGAGCGAGAUUACGCUUGAGCGCCCCACUGAGGAUGCCCACGGGCGAAUGGGGCACGG [C6G U60A], the Kd came to 10.9 nM. With CCCAAGGACUGCCGAGCGAGAUUACGCUUGAGCGCCCCACUGAGGAUGCCCACGGGCGAGUGGGGCACGG [C6G U60G] the figure was 5.7 nM; with CCCAAUGACUGCCGAGCGAGAUUACGCUUGAGCGCCCCACUAAGGAUGCCCACGGGCGAUUGGGGCACGG [C6U G42A], 52.7 nM.

In the case of CCCAAUGACUGCCGAGCGAGAUUACGCUUGAGCGCCCCGCUGAGGAUGCCCACGGGCGAUUGGGGCACGG [C6U A39G], the Kd came to 11.6 nM. With CCCAAUGACUGCCGAGCGAGAUUACGCUUGAGCGCCCCACUGAGGAUGCCCACGGUCGAUUGGGGCACGG [C6U G56U] the figure was 6.57 nM; with CCCAAUGACUGCCGAGCGAGAUUACGCUAGAGCGCCCCACUGAGGAUGCCCACGGGCGAUUGGGGCACGG [C6U U29A], 5.66 nM. With CCCAAUGACUGCCGAGCGAGAUUACGCUGGAGCGCCCCACUGAGGAUGCCCACGGGCGAUUGGGGCACGG [C6U U29G] the figure was 5.8 nM; with CCCAAUGACUGCCGAGCGAUAUUACGCUUGAGCGCCCCACUGAGGAUGCCCACGGGCGAUUGGGGCACGG [C6U G20U], 8.79 nM; with CCCAAGGACUGCCGAGCGAGAUUACGCUUGAGCGCCCCACUGAGGAUGCCCACGGGCGAUUGGGACACGG [C6G G65A], 4.46 nM.

With CCCAAGGACUGCCGAGCGAGAUUACGCUUGAGCGCCCCACUGAGGAUGCCCACGGGCGAUUGGGUCACGG [C6G G65U], the Kd amounted to 6.3 nM. With CCCAAUGACUGCCGAGCGAGAUUGCGCUUGAGCGCCCCACUGAGGAUGCCCACGGGCGAUUGGGGCACGG [C6U A24G] the figure was 5.94 nM; with CCCAAGGACUGCCGAGCGAGAUUACGCUUGAGCGCCCCACUGAGGAAGCCCACGGGCGAUUGGGGCACGG [C6G U47A], 10.5 nM; with CCCAAGGACUGCCGAGCGAGAUUACGCUUGAGCGCCCCACUGAGGAGGCCCACGGGCGAUUGGGGCACGG [C6G U47G], 6.93 nM. With CCCAAGGACUGCCGAGCGAGAUUACGCCUGAGCGCCCCACUGAGGAUGCCCACGGGCGAUUGGGGCACGG [C6G U28C] the figure was 9 nM; with CCCAAGGACUGCCGAGCGAGAUUACGCAUGAGCGCCCCACUGAGGAUGCCCACGGGCGAUUGGGGCACGG [C6G U28A], 5.13 nM.

As to CCCAAGGACUGCCGAGCGAGAUUACGCGUGAGCGCCCCACUGAGGAUGCCCACGGGCGAUUGGGGCACGG [C6G U28G], the dissociation constant (Kd) was 6.54 nM.

Values taken from the RNAGym collection of RNA variant scans (doi:10.1038/nmeth.2970).
